Most compounds without a hit are left out; they make up all but 2.2% or so of the library.
COUP-TFII inh – inhibitors of human COUP-TFII (NR2F2). P24468. inhibition, % at 8.6 µM. HEK293T NGFI-A luciferase reporter, luminescence. 370,000 tested, 0.7% active. AID 686940;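 active means inhibition above a per-plate cutoff, mean inhibition of test wells between control levels plus 3 SD, cut at about 38% in these data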;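 further: cells cotransfected with COUP-TFII expression vector driving the NGFI-A reporter; 0% = median of COUP-TF2 test wells and 100% = reporter-only cells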
SMARCA2 activ – activators of SMARCA2 function; MG213 cells, MMTV-luciferase reporter, dexamethasone, overnight; activation, % at 9.1 µM; 370,000 tested, 1% active; in the data active means activation above about 7.8%;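 further: 0% = vehicle wells and 100% = reference activator wells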
GalR3 antagonist – blocks the human galanin receptor 3. HEK293 GalR3-CNG cAMP membrane potential fluorescence; galR3 body fused to GalR1 C-terminus. inhibition, % at 3 µM. 360,000 tested, 0.44% active;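 active means inhibition above the screen-wide average plus 3 SD, cut at about 13% in these data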;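 further: forskolin and galanin both at EC90 stimulate the cells; cAMP rise reported by CNG channel membrane potential dye signal; 0% = forskolin plus galanin with DMSO and 100% = forskolin alone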
Target sequence (O60755 1-299 limits assumed): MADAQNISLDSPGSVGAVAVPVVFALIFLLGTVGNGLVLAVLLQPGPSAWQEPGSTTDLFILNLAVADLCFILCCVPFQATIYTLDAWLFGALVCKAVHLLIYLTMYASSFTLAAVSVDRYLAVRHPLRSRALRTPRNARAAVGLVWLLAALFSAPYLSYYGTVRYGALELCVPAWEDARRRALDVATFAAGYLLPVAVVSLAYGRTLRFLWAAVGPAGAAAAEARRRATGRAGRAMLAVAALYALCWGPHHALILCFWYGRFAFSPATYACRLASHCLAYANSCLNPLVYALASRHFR
NR2E3 ag-1 – agonists of human NR2E3 nuclear receptor; 360,000 tested, 0.35% active; inhibition of corepressor binding, % at 3.98 µM; AID 602229; CHO-S Gal4-NCOR/VP16-NR2E3 two-hybrid, luciferase; Q9Y5X4;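 active means inhibition above the mean of all tested compounds plus 3 SD, cut at about 70% in these data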;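 further: 0% = DMSO with NR2E3 transfected cells and 100% = cells lacking NR2E3 construct; higher means lower luciferase signal from less NR2E3 corepressor binding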
NR2E3 ag-2 – activates human photoreceptor nuclear receptor NR2E3. Q9Y5X4. GST-NR2E3/biotin-RetCOR TR-FRET, 1536-well. inhibition of corepressor binding, % at 4.78 µM. 320,000 tested, 0.12% active. AID 2300;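 active means percent inhibition above the cutoff of mean plus 3 SD of all tested compounds, set per screening campaign, cut at about 20% in these data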;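 further: 0% = DMSO wells and 100% = biotin wells as full block of FRET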
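Material: NR2E3–RetCOR corepressor complex / Incubation: Compound–protein incubation for 5 h at 4 °C / Dosing: compound at 4.8 µM, single dose / Detection: time-resolved FRET / Benchmarks: high control biotin, low control 0.6% DMSO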
Gal4-VP16 ctr – counter-screen for COUP-TFII antagonists: inhibitors of VP16; shares compounds with COUP-TFII inh; HEK293 Gal4-VP16 luciferase reporter, luminescence; inhibition, % at 8.5 µM; 2,500 tested, 25% active; in the data active means inhibition above about 13%
NR2F2 inh conf – COUP-TFII (NR2F2) inhibition, confirmation assay | shares compounds with COUP-TFII inh | HEK293 NGFI-A luciferase reporter, luminescence | inhibition, % at 8.5 µM | 2,500 tested, 45% active;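 active means mean inhibition over three repeats above a set limit taken from the earlier primary screen, cut at about 38% in these data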;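 further: 100% = cells given the luciferase reporter alone without the COUP-TF2 vector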
An asterisk follows results filed as active; · = no result shown.

SMILES	COUP-TFII inh	SMARCA2 activ	GalR3 antagonist	NR2E3 ag-1	NR2E3 ag-2	Gal4-VP16 ctr	NR2F2 inh conf
O=[N+]([O-])c1ccc(N2CCOCC2)c2cccnc12	-16.2	2.9	-2.5	-9.4	-2.2	·	·
CCN1CCN(c2ncnc3ccc(Br)cc23)CC1	42.0*	-2.6	-7.7	-32.8	0.0	11.0	23.2
CC12CCC3C(CCC4(O)CC(O)CCC34C=NO)C1(O)CCC2C1=COC(=O)C1 (stereo unspecified)	80.8*	-9.8	23.1*	-7.4	·	43.2*	68.9*
C[C@]12CCC3C(CCC4=CC(O)CC[C@@]43/C=N/O)C1(O)CCC2C1=CC(=O)OC1 (stereo partly specified)	74.7*	-7.4	15.2*	-3.7	0.5	37.4*	67.6*
c1ccc(-c2cc(-c3ccccc3)[n+](-c3ccccc3)c(-c3ccccc3)c2)cc1	72.7*	-8.0	-8.3	-8.6	4.0	15.2*	45.0*
COc1cc(CCN)c(OC)cc1C	-19.1	-4.1	-9.4	·	·	·	·
Cc1cc(N2CCNC[C@H]2C)ccc1N1CCN[C@@H](C)C1	4.3	4.4	-6.5	·	·	·	·
CCCCN=C[C@]12CCC(O)CC1(O)CCC1[C@@H]2CC[C@]2(C)[C@H](C3C=CC(=O)O3)CCC12O (stereo partly specified)	62.6*	-10.6	8.4	-24.0	0.9	38.7*	68.7*
CCOC(=O)c1c(C)n(C(C)C)c2ccc(OC)cc12	-21.1	0.5	-8.8	11.7	5.0	·	·
O=S(=O)(c1ccc2ccccc2c1)N1Cc2cc(Br)ccc2-n2nncc2C1	-6.6	-2.1	0.0	·	·	·	·
C[C@]12CC[C@H]3[C@@H](CC[C@]4(O)C[C@@H](O)CC[C@]34C=O)[C@@]1(O)CC[C@@H]2C1=CC(=O)OC1	77.6*	-11.7	15.0*	0.2	0.1	32.9*	67.2*
COC(=O)[C@@H]1[C@@H](C(=O)OC)C2(c3ccccc3-c3ccccc32)N(c2ccc(Cl)cc2)N1C#N	47.0*	-8.2	12.1	33.7	0.4	49.7*	46.8*
Cc1ccc2nc(-c3ccc(CN4CCC(n5c(=O)[nH]c6cc(Cl)ccc65)CC4)cc3)c(-c3ccccc3)nc2c1	7.6	5.7	-7.6	·	·	·	·
CN1C(=O)COc2c(C(=O)NC3CN4CCC3CC4)cc(Cl)cc21 (stereo unspecified)	·	·	·	·	0.9	·	·
Cc1ccc(OC(=O)N(C)C[C@@H]2OCc3ccccc3-c3c(n(C)c4ccccc34)C(=O)N([C@H](C)CO)C[C@H]2C)cc1	16.0	-3.9	-6.0	·	·	·	·
CC1OC(OC2C(O)CC(OC3C(O)CC(OC4CCC5(C)C(CCC6C5CCC5(C)C(C7=CC(=O)OC7)C(O)CC65O)C4)OC3C)OC2C)CC(O)C1O (stereo unspecified)	20.8	1.5	0.0	-24.5	·	·	·
CC(=O)OC1CC(OC2C(O)CC(OC3C(O)CC(OC4CCC5(C)C(CCC6C5CCC5(C)C(C7=CC(=O)OC7)C(O)CC65O)C4)OC3C)OC2C)OC(C)C1OC1OC(CO)C(O)C(O)C1O (stereo unspecified)	73.9*	-9.2	34.2*	12.7	·	35.6*	65.3*
Cc1ccc(-c2cc(-c3ccccc3)cc(-c3ccccc3)[n+]2-c2ccccc2)cc1	76.2*	-7.8	-7.6	15.4	2.0	30.6*	88.6*
Cc1ccc(S(=O)(=O)CC(=O)c2cc(C)c(OC(=O)N(C)C)c(C)c2)cc1	2.3	-2.6	-10.6	10.7	7.3	·	·
CC(=O)OC1CC2(O)C3CCC4CC(O)CCC4(C)C3CCC2(C)C1C1=CC(=O)OC1 (stereo unspecified)	76.8*	-8.9	21.3*	3.4	·	46.9*	71.9*
CCOC(=O)[C@]12Cc3cc(Cl)ccc3[C@H]1N(C(C)C)C(=O)c1ccccc12	41.3*	-2.9	-8.3	3.0	·	21.3*	52.8*

Compound activity deposited in PubChem BioAssay by The Scripps Research Institute Molecular Screening Center.
